SENP8 block-1 = human SENP8 protease inhibitors, primary screen, biochemical, fluorescence, Nedd8 protein substrate, uHTS | Sentrin-specific protease 8 (Homo sapiens), Q96LD8 | recombinant SENP8 | inhibition, % at 20 µM | hit rate 0.64% among 360,000 | AID 602440, 2012; in the data active means inhibition mostly above about 40%, no sharp cut-off; inactive means mostly below about 27%
SENP6 inh = SENP6 protease inhibitors, primary screen, biochemical, luminescence, uHTS; inhibition, % at 10 µM; Recombinant SENP6 catalytic domain, aminoluciferin luminescence; hit rate 1.8% among 330,000;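 active means inhibition above about 50% at the single tested dose, limit read from the data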;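 further: plate controls were DMSO wells with enzyme for no effect and DMSO wells lacking enzyme for full effect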
SENP1 FRET inh = human SENP1 catalytic domain inhibitors, primary screen, biochemical, FRET, uHTS; recombinant SENP1 catalytic domain, CyPet-SUMO1-YPet FRET cleavage; AID 624204, 2012; inhibition, % at 10 µM; Sentrin-specific protease 1 (Homo sapiens), Q9P0U3; hit rate 0.21% among 360,000;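 active means inhibition at least 30% at 10 µM, raw YFP signal under a set limit, fluorescence ratio 0.5 to 1.5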;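 further: 0% = enzyme with DMSO and 100% = no enzyme wells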
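Test system: recombinant human SENP1 catalytic domain, His6-tagged / Medium: pH 8 Tris buffer with EDTA, NaCl, BME, BSA, NP40, catalase / Also added: SUMO1 FRET substrate flanked by Cypet and Ypet, 25 nM / Times: 50 min reaction at room temperature / Signal: FRET, CFP and YFP emission / Control set: no-enzyme low control and enzyme-plus-DMSO high control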
SENP7 block = SENP7 protease inhibitors, primary screen, biochemical, luminescence, uHTS. Sentrin-specific protease 7 (Homo sapiens), Q9BQF6. hit rate 1.5% among 330,000. inhibition, % at 5 µM. recombinant SENP7, Z-RLRGG-aminoluciferin luminescence, 40 min;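 active means inhibition above about 50% at the single test dose, limit read from the data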;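 further: plate controls were DMSO with enzyme for no effect and no enzyme buffer wells for full effect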
SENP8 block-2 = SENP8 protease inhibitors, primary screen, biochemical, luminescence; inhibition, % at 10 µM; Sentrin-specific protease 8 (Homo sapiens), Q96LD8; purified SENP8, Z-RLRGG-aminoluciferin cleavage; hit rate 1.2% among 330,000; in the data active means inhibition above about 50%
Apaf1 inhib = inhibitors of human Apaf-1 apoptosome, primary screen, biochemical, DEVD-Rh110 fluorescence, uHTS; Apoptotic protease-activating factor 1 (Homo sapiens), O14727; reconstituted apoptosome caspase-3 activity; inhibition, % at 20 µM; hit rate 0.71% among 330,000; AID 489030, 2010; active means inhibition of at least 40% at 20 µM;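 further: plate controls were DMSO wells for no effect and DEVD-CHO caspase inhibitor wells for full effect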
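System: reconstituted apoptosome with Apaf-1, cytochrome c, caspase-9, procaspase-3, dATP; Signal: Rh110 fluorescence intensity; Schedule: 30 min compound preincubation, 50 min activation, room temperature; Reagent: cytochrome c trigger plus (Z-DEVD)2-Rh110 caspase-3 substrate.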
Apaf-1 inh conf = Apaf-1 inhibitors, single-dose retest, confirmation, biochemical, fluorescence, DEVD-Rh110, 20 µM. shares compounds with Apaf1 inhib. reconstituted apoptosome, caspase-3 DEVD-Rh110 fluorescence. inhibition, % at 20 µM. hit rate 25% among 1,800. AID 504614, 2011;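 active means mean inhibition of at least 40% at 20 µM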;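 further: plate controls were DMSO wells for no effect and DEVD-CHO caspase inhibitor control wells for full effect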
Rh110 quench = Rh110 fluorescence interference by putative Apaf-1 inhibitors, confirmation, artefact control for Apaf-1 inhibitor project, biochemical, 20 µM. shares compounds with Apaf1 inhib. quenched caspase reaction. activation (fluorescence interference), % at 20 µM. 1,800 tested, under 10 active;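 active means signal rise of 40% or more at 20 µM, treated as a fluorescence artifact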
Numbers without * were called inactive. Compounds with a hit are over-represented: about 2.9% of the library has one in this group of screens.

`Oc1cccc(NC(=S)Nc2ccc(SC(F)F)cc2)c1` gave SENP8 block-1 18, SENP6 inh 9, SENP1 FRET inh -2, SENP7 block 4, SENP8 block-2 -4 and Apaf1 inhib -9.
Screening Cc1ccc(C2=Nc3ccccc3SC(c3cccc([N+](=O)[O-])c3)C2)cc1 (stereo unspecified) returned SENP8 block-1 16, SENP6 inh 1, SENP1 FRET inh 0, SENP7 block -11, SENP8 block-2 -7 and Apaf1 inhib 15.
COc1ccc(C2CC=C(C(C)=O)CN2S(=O)(=O)c2ccccc2)cc1 (stereo unspecified) was read as SENP8 block-1 3 and SENP1 FRET inh 0.
Cc1ccc(S(=O)(=O)NCCn2cnc([N+](=O)[O-])n2)cc1 was read as SENP8 block-1 14, SENP6 inh -34, SENP1 FRET inh -1, SENP7 block 7, SENP8 block-2 -2 and Apaf1 inhib 6.
For CC(C(=O)Nc1ccc(Cl)cc1Cl)N1C(=O)NC2(CCCC2)C1=O (stereo unspecified) the results were SENP8 block-1 2, SENP6 inh -26, SENP1 FRET inh 1, SENP7 block 0, SENP8 block-2 1 and Apaf1 inhib 9.
Screening Cc1[nH]n(-c2ccccc2)c(=O)c1/C=N/N(C)c1ccccc1 returned SENP8 block-1 29, SENP6 inh -4, SENP1 FRET inh 3, SENP7 block 1, SENP8 block-2 -7, Apaf1 inhib 80*, Apaf-1 inh conf 15 and Rh110 quench -2.
Screening Cc1nc(NC(=O)/C=C/c2ccco2)sc1C returned SENP8 block-1 -10, SENP6 inh 26, SENP1 FRET inh 0, SENP7 block 16, SENP8 block-2 -16 and Apaf1 inhib 9.
`O=C(N/N=C/c1ccc(-c2ccccc2[N+](=O)[O-])o1)[C@H]1C[C@@H]1c1ccccc1` gave SENP8 block-1 -2, SENP6 inh 22, SENP1 FRET inh -4, SENP7 block 4, SENP8 block-2 12, Apaf1 inhib 68*, Apaf-1 inh conf 22 and Rh110 quench 2.
`CCc1ccc([C@H]2[C@@H]3C(=O)C[C@@H]4C(=O)NC(=O)[C@@H]4[C@@H]3CN2S(=O)(=O)c2ccc(C)cc2)cc1` gave SENP8 block-1 7 and SENP1 FRET inh -19.
For CC1CN(S(=O)(=O)c2cccc(C(=O)N(CCc3ccccc3)Cc3ccccc3)c2)CC(C)O1 (stereo unspecified) the results were SENP8 block-1 1, SENP6 inh 2, SENP1 FRET inh -2, SENP7 block 3, SENP8 block-2 -6, Apaf1 inhib 45*, Apaf-1 inh conf 20 and Rh110 quench 9.
Cc1[nH]c2ccccc2c1/C=N/Nc1nc2ccccc2[nH]1 was read as SENP8 block-1 -160, SENP6 inh -24, SENP1 FRET inh -8, SENP7 block -5, SENP8 block-2 -13, Apaf1 inhib 40, Apaf-1 inh conf 18 and Rh110 quench 9.
`CN(c1ccccc1)S(=O)(=O)c1cccc(C(=O)NCc2ccccc2CN2CCCC2)c1` gave SENP8 block-1 16, SENP6 inh 8, SENP1 FRET inh -7, SENP7 block 10, SENP8 block-2 3, Apaf1 inhib 52*, Apaf-1 inh conf 21 and Rh110 quench 6.
For N=c1n(CC(=O)c2ccc(Br)s2)c2ccccc2n1Cc1ccccc1 the results were SENP8 block-1 13, SENP6 inh -11, SENP1 FRET inh -159, SENP7 block -4, SENP8 block-2 -10, Apaf1 inhib 42*, Apaf-1 inh conf 23 and Rh110 quench 7.
`Cn1c(=O)c2[nH]c(=O)cnc2n(C)c1=S` gave SENP8 block-1 -66, SENP6 inh -5, SENP1 FRET inh -37, SENP7 block 12, SENP8 block-2 7, Apaf1 inhib 56*, Apaf-1 inh conf 9 and Rh110 quench 2.
Cc1ccc(N(CC(=O)N/N=C/c2ccc(OC3CSC3)cc2)S(=O)(=O)c2ccccc2)c(C)c1 was read as SENP8 block-1 17, SENP6 inh 13, SENP1 FRET inh 2, SENP7 block -11, SENP8 block-2 -8, Apaf1 inhib 63*, Apaf-1 inh conf 18 and Rh110 quench 0.
`CNC[C@@H]1Oc2ccc(NS(=O)(=O)c3ccc(Cl)cc3)cc2C(=O)N([C@H](C)CO)C[C@@H]1C` gave SENP8 block-1 0, SENP6 inh 2, SENP1 FRET inh 0, SENP7 block -1, SENP8 block-2 10, Apaf1 inhib 45*, Apaf-1 inh conf 19 and Rh110 quench 18.
For CCCCCCCCN1C(=O)[C@H](CC(=O)NCC2CCCCC2)C[C@@]2(C(=O)OC)CCCCC=C12 the results were SENP8 block-1 4 and SENP1 FRET inh 0.
For O=C1C=C(c2ccc(OC(F)(F)F)cc2)C[C@@H](c2ccc(F)cc2)C1 the results were SENP8 block-1 22, SENP6 inh -1, SENP1 FRET inh 1, SENP7 block 7, SENP8 block-2 -3, Apaf1 inhib 54*, Apaf-1 inh conf 18 and Rh110 quench 1.
Screening O=C(OCC(=O)N1CCc2ccccc2C1)c1ccc(F)cc1Cl returned SENP8 block-1 15, SENP6 inh -11, SENP1 FRET inh 2, SENP7 block -2, SENP8 block-2 -17 and Apaf1 inhib 20.
`NC1=NC[C@@H](Cc2ccc(O)cc2)N1CCCCC1CCCCC1` gave SENP8 block-1 16, SENP6 inh -22, SENP1 FRET inh -8, SENP7 block 0, SENP8 block-2 -11, Apaf1 inhib 51*, Apaf-1 inh conf 4 and Rh110 quench 11.
`C(=N\c1c(-c2ccccc2)nc2n1CCS2)/c1ccccc1` gave SENP8 block-1 -44, SENP6 inh -22, SENP1 FRET inh -1, SENP7 block -5, SENP8 block-2 -7, Apaf1 inhib 41*, Apaf-1 inh conf 32 and Rh110 quench 6.

Source: PubChem (Sanford-Burnham Center for Chemical Genomics)
